Bioassay records deposited in PubChem by several laboratories.
This is a sample that favours compounds with a hit; in the whole collection about 3.4% have one here.
LANA-H2A inh: blocks KSHV LANA binding to histone H2A/H2B; cell-free LANA-H2A/H2B peptide, fluorescence polarization; 0.6% of 320,000 active; AID 2629; inhibition, % (test concentration not listed); in the data active means inhibition mostly above about 10%, no sharp cut-off; inactive means mostly below about 6.7%
GPR7 antag: antagonists of human GPR7 (neuropeptides B/W receptor 1) | P48145 | GPR7-expressing cells, fluorescence antagonist assay | inhibition, % at 4.4 µM | 1.1% of 290,000 active | AID 1861; in the data active means inhibition above about 16%, passing the limit was not always enough;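 further: cells stimulated with the agonist NPW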
Target sequence (P48145 whole entry, looked up): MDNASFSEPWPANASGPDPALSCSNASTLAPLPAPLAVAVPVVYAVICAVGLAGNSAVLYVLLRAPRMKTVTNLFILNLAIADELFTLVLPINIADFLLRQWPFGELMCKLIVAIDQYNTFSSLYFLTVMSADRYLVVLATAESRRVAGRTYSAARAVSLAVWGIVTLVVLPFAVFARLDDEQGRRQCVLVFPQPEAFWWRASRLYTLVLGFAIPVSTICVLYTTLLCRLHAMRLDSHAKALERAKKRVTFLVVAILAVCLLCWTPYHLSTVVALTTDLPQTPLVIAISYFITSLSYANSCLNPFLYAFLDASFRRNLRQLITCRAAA
TRPML3 ag: human mucolipin-3 channel agonism; 0.29% of 220,000 active; activation, % at 3 µM; HEK293 TRPML3-YFP, Fluo-8 calcium fluorescence; 100% = the carbachol control signal;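 active means activation above its plate's cutoff, the mean activation of the plate's test wells plus 3 SD, cut at about 12% in these data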
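Test system – HEK293 line with stable expression of human TRPML3-YFP channel · Control set – carbachol 87 µM final as high control (100%), DMSO as low control (0%) · Signal – Fluo-8 calcium dye fluorescence, ex 470-495, em 515-575 nm · Incubation – 1-h 37 °C dye load, 5-s basal, 120-s post-compound reads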
TAAR1 ag: human TAAR1 agonism; Q96RJ0; CHO RD-HGA16 TAAR1, Fluo-8 calcium fluorescence; vehicle wells 0%, saturating PEA agonist 100%; activation, % at 3 µM; 0.99% of 360,000 active;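 active means activation above the mean activation of all test compounds in the run plus 3 SD, cut at about 38% in these data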
Target sequence (Q96RJ0 whole entry, looked up): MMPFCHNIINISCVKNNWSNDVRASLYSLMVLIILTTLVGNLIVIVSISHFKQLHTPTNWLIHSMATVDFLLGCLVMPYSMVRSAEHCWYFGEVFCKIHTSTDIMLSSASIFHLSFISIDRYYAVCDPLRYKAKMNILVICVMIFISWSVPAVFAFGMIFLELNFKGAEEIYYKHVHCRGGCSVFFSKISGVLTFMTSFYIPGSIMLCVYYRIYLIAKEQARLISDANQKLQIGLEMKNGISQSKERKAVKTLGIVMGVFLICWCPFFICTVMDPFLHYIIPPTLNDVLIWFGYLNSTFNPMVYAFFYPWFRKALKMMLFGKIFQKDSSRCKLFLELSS
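System: CHO-derived RD-HGA16 cells with stable Gα16 and human TAAR1 / Times: 17-24 h plating, Fluo-8 75 min 37 °C, 30 min RT / Technique: calcium-sensitive Fluo-8 signal, excitation 470-495, emission 515-575 nm / Measure: % activation relative to PEA EC100 response / Benchmarks: DMSO and PEA EC100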
TAAR1 antag: antagonists of human TAAR1; 1.5% of 360,000 active; CHO RD-HGA16 TAAR1, Fluo-8 calcium fluorescence, antagonist; inhibition, % at 3 µM; AID 624466; Q96RJ0;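 active means inhibition above a per-plate cutoff, the mean inhibition of test compounds on that plate plus 3 SD, cut at about 49% in these data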
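Test system: RD-HGA16 CHO cells with stable hTAAR1 and Gα16 / Probe or stimulus: EC80 β-phenethylamine stimulus / Times: seeding 17-24 h prior, 75-min 37 °C, 30-min RT dye loading / Detection: Fluo-8 calcium-sensitive fluorescence / Read-out basis: % inhibition scaled between DMSO and EC80 PEA controls / Repeats: singlicate, one well per test compound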
TRPN1 ag: activates the zebrafish TRPN1 channel; HEK293 zebrafish TRPN1-YFP, Fluo-8 calcium fluorescence; 100% = response to 87 µM carbachol; activation, % at 3 µM; 0.18% of 220,000 active; AID 1424;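 active means activation above its plate's cutoff, the mean activation of test wells on that plate plus 3 SD, cut at about 19% in these data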
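Material – zebrafish TRPN1-YFP in HEK293 cells · Doses – 3 µM single point · Schedule – dye 1 h 37 °C plus 30 min RT · Signal – Fluo-8 calcium fluorescence, excitation 470-495 nm, emission 515-575 nm · Read-out – % activation versus carbachol response · Control set – carbachol high, DMSO low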
nonsel antag count: counter-screen for TAAR1 antagonists: nonselective antagonists. shares compounds with TAAR1 antag. counterscreen cell line, calcium fluorescence, antagonist mode. inhibition, % at 3 µM. 77% of 2,400 active. AID 651780; in the data active means inhibition above about 22%;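 further: CHO-Ga16 host cells stimulated with ATP at an EC80 level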
TAAR1 ant conf: confirmation of human TAAR1 antagonists | shares compounds with TAAR1 antag | TAAR1-expressing cells, fluorescence antagonist read-out | 40% of 2,400 active | inhibition, % at 3 µM; in the data active means inhibition above about 49%;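 further: CHO-Ga16 host cells challenged with agonist PEA near its EC80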
Ga16 ag counter: nonselective Ga16 agonist in TAAR1 antagonist counter-screen. Ga16-expressing cells, calcium fluorescence, agonist counterscreen. AID 651953. 18% of 2,400 active. shares compounds with TAAR1 antag. activation, % at 3 µM; in the data active means activation above about 12%
TAAR1 ag counter: TAAR1 agonism, antagonist counter-screen | shares compounds with TAAR1 antag | hTAAR1 cell line, fluorescence activation, agonist mode | activation, % at 3 µM | 2% of 2,400 active; in the data active means activation above about 37%;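 further: CHO cells stably expressing TAAR1 with calcium dye readout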
A number is an active result.

Screening CC(NC(=O)C(=O)NN=C1CCCCCC1)c1ccccc1 (centres undefined) returned LANA-H2A inh inactive, GPR7 antag inactive, TRPML3 ag inactive, TAAR1 ag inactive, TAAR1 antag inactive and TRPN1 ag inactive.
Screening CC(=O)c1ccc(NC(=O)c2ccc(CSc3ccccc3)o2)cc1 returned LANA-H2A inh inactive, GPR7 antag inactive, TRPML3 ag inactive, TAAR1 ag inactive, TAAR1 antag 95, TRPN1 ag inactive, nonsel antag count 28, TAAR1 ant conf 80, Ga16 ag counter inactive and TAAR1 ag counter inactive.
`COc1ccc(C(=O)N/C(=C\c2ccco2)C(=O)OCc2ccco2)cc1` gave LANA-H2A inh inactive, GPR7 antag inactive, TRPML3 ag inactive, TAAR1 ag inactive, TAAR1 antag inactive and TRPN1 ag inactive.
CC(C)(C)c1nnc(N/N=C/c2ccccc2)n(N)c1=O was read as LANA-H2A inh inactive, GPR7 antag inactive, TRPML3 ag inactive, TAAR1 ag inactive, TAAR1 antag 59, TRPN1 ag inactive, nonsel antag count 30, TAAR1 ant conf 52, Ga16 ag counter inactive and TAAR1 ag counter inactive.
COc1ccc(Nc2ncc(C(=O)N3CCN(c4ccc(F)cc4)CC3)c3ccccc23)cc1 was read as LANA-H2A inh inactive, GPR7 antag inactive, TRPML3 ag inactive, TAAR1 ag inactive, TAAR1 antag 55, TRPN1 ag inactive, nonsel antag count 37, TAAR1 ant conf 54, Ga16 ag counter inactive and TAAR1 ag counter inactive.
For COC(=O)c1nccc2c1[nH]c1ccccc12 the results were LANA-H2A inh inactive, TAAR1 ag inactive and TAAR1 antag inactive.
`O=C(C1CCC1)N1CCCc2cc(S(=O)(=O)N3CCN(c4ccccc4)CC3)ccc21` gave LANA-H2A inh inactive, GPR7 antag inactive, TAAR1 ag inactive and TAAR1 antag inactive.
`C#Cc1cccc(NC(=O)c2ccc3c(c2)C(=O)N(Cc2cccnc2)C3=O)c1` gave LANA-H2A inh inactive, GPR7 antag inactive, TAAR1 ag inactive, TAAR1 antag 85, nonsel antag count 42, TAAR1 ant conf 61, Ga16 ag counter 14 and TAAR1 ag counter inactive.
For CCOC(=O)c1cc(NC(=O)Cc2ccc(S(=O)(=O)N3CCOCC3)s2)cc(C(=O)OCC)c1 the results were LANA-H2A inh inactive, TAAR1 ag inactive, TAAR1 antag 76, nonsel antag count 29, TAAR1 ant conf inactive, Ga16 ag counter inactive and TAAR1 ag counter inactive.
`COc1cccc(NC(=O)C2CCN(C(=O)[C@@H]3Cc4ccccc4CN3C(=O)OC(C)(C)C)CC2)c1` gave LANA-H2A inh inactive, GPR7 antag inactive, TAAR1 ag inactive, TAAR1 antag 53, nonsel antag count 24, TAAR1 ant conf inactive, Ga16 ag counter inactive and TAAR1 ag counter inactive.
For CCN1C=C(Cc2cccs2)C2=C(C1)C(c1cccs1)C(C#N)=C(N)O2 (centres undefined) the results were LANA-H2A inh inactive, GPR7 antag inactive, TRPML3 ag inactive, TAAR1 ag inactive, TAAR1 antag 53, TRPN1 ag inactive, nonsel antag count inactive, TAAR1 ant conf inactive, Ga16 ag counter inactive and TAAR1 ag counter inactive.
For COc1ccccc1NC(=O)c1ccccc1NS(=O)(=O)c1cccs1 the results were LANA-H2A inh inactive, GPR7 antag inactive, TRPML3 ag inactive, TAAR1 ag inactive, TAAR1 antag inactive and TRPN1 ag inactive.
`O=C(NC1CCCC1)c1cc(-c2ccc(Cl)cc2)on1` gave LANA-H2A inh inactive, GPR7 antag inactive, TAAR1 ag inactive and TAAR1 antag inactive.
Screening O=C(OCC(=O)N1CCc2ccccc21)c1c2c(nc3ccccc13)CCCC2 returned LANA-H2A inh inactive, GPR7 antag inactive, TRPML3 ag inactive, TAAR1 ag inactive, TAAR1 antag 57, TRPN1 ag inactive, nonsel antag count 24, TAAR1 ant conf inactive, Ga16 ag counter inactive and TAAR1 ag counter inactive.
For COc1ccccc1N1CCN(Cc2ccc(-c3ccccc3[N+](=O)[O-])o2)CC1 the results were LANA-H2A inh inactive, GPR7 antag inactive, TAAR1 ag inactive, TAAR1 antag 88, nonsel antag count 28, TAAR1 ant conf 55, Ga16 ag counter inactive and TAAR1 ag counter inactive.
For C[C@@H]1CN([C@@H](C)CO)C(=O)c2cc(NS(C)(=O)=O)ccc2O[C@@H]1CN(C)S(=O)(=O)c1ccccc1 the results were TAAR1 ag inactive and TAAR1 antag inactive.
O=C(Nc1ccc2c(c1)OCO2)c1cc(C2CCCN(C(=O)CCc3ccccc3)C2)on1 (centres undefined) was read as TAAR1 ag inactive and TAAR1 antag inactive.
CC(C)(C)S(=O)(=O)N1C[C@@H]2CC/C=C\C/C=C\2[C@H]1CCO was read as TAAR1 ag inactive and TAAR1 antag inactive.
COc1ccc(-c2ccc(SCC(=O)Nc3cccc(C(C)=O)c3)nn2)cc1OC was read as LANA-H2A inh inactive, GPR7 antag inactive, TRPML3 ag inactive, TAAR1 ag inactive, TAAR1 antag 53, TRPN1 ag inactive, nonsel antag count 24, TAAR1 ant conf inactive, Ga16 ag counter inactive and TAAR1 ag counter inactive.
Screening N#C/C(=C\c1cc2ccccc2nc1N1CCOCC1)C(=O)Nc1ccc(N2CCOCC2)cc1 returned LANA-H2A inh inactive, GPR7 antag inactive, TRPML3 ag inactive, TAAR1 ag inactive, TAAR1 antag 58.7, TRPN1 ag inactive, nonsel antag count 30.2, TAAR1 ant conf inactive, Ga16 ag counter inactive and TAAR1 ag counter inactive.
For O=C(CN1C(=O)NC2(CCCC2)C1=O)NCCc1ccc(F)cc1 the results were LANA-H2A inh inactive, TAAR1 ag inactive and TAAR1 antag inactive.
For Cn1c(CCc2ccccc2)n[nH]c1=S the results were LANA-H2A inh inactive, GPR7 antag inactive, TRPML3 ag inactive, TAAR1 ag inactive, TAAR1 antag inactive and TRPN1 ag inactive.
`Cc1ccc(C)c(N2CCN(C(=O)CCc3nc(-c4ccccc4Cl)no3)CC2)c1` gave TAAR1 ag inactive, TAAR1 antag 59.3, nonsel antag count 26.0, TAAR1 ant conf inactive, Ga16 ag counter inactive and TAAR1 ag counter inactive.
`COCCCNC(=O)c1cc(-c2cccnc2)nc2ccccc12` gave LANA-H2A inh inactive, GPR7 antag inactive, TAAR1 ag inactive and TAAR1 antag inactive.
